Bioassay records as filed in PubChem BioAssay.
Compounds with a hit are over-represented: about 7.6% of the library has one in this group of screens.
M1 ag = M1 muscarinic receptor agonists, primary screen, CHO-M1 cells, Fluo-4 calcium, agonist mode. Fluo-4 calcium fluorescence; hits give high values. B-score at 10 µM. 3% of 64,000 active. AID 626, 2007;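 active means fluorescence rise, raw or as B-score row- and column-corrected plate score, outside the 99.7% band of its plate's samples, either direction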
hDAT+cocaine = changed hDAT dopamine uptake under cocaine IC80, either direction, primary screen, cocaine antagonist project, cell-based, LLC-PK1 hDAT, [14C]-dopamine uptake, MLSMR; 1.3% of 110,000 active; B-score at 10 µM; Sodium-dependent dopamine transporter (Homo sapiens), Q01959; AID 449768, 2010; LLC-PK1 hDAT cells, [14C]-dopamine uptake with cocaine IC80; actives deviate in either direction;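 active means Z score or B-score, a plate-position-corrected score, falls beyond the plate's 99.7% confidence bounds, in either direction; inactive means both scores lie inside the 99.7% bounds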;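 further: scored against the spread of the other compound wells on the same plate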
M1 antagonist = antagonists of rat M1 muscarinic receptor. CHO-M1 cells, Fluo-4 calcium, ACh EC80 antagonist mode; hits give low values. B-score at 10 µM. 3.4% of 64,000 active. AID 628, 2007;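 active means calcium fluorescence response, raw or row-and-column corrected B-score, differing from the plate sample mean either way at a set confidence level, mostly lower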
HEK293 NFkB inh = inhibitors of PMA/ionomycin-induced NF-kB reporter, primary screen, antigen receptor NF-kB inhibitor project, cell-based, HEK-293 luciferase reporter, luminescence | HEK-293 NF-kB luciferase reporter | inhibition, % at 3 µM | 0.21% of 62,000 active;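 active means inhibition above the mean of all tested compounds plus 3 SD, cut at about 40% in these data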;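 further: 0% = stimulated DMSO wells and 100% = 10 µM reference inhibitor 5653914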
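System: NF-kB luciferase reporter HEK-293 cells | Replication: Single test | Control set: DMSO vs reference inhibitor | Evaluation: % inhibition | Schedule: 1 h pretreatment, 16 h stimulation, 37 °C | Probe or stimulus: PMA with ionomycin | Compound dosing: One dose, 3 µM | Detection: Luciferase luminescence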
Jurkat viability = cytotoxicity toward Jurkat T cells, primary screen, cytotoxicity control, cell-based, Jurkat E6.1, 60K MLSMR library; 1.2% of 56,000 active; Jurkat E6.1 viability, ATP luminescence, 48 h; inhibition, % at 4 µM;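 active means inhibition above the mean inhibition of all tested compounds plus 3 SD, cut at about 28% in these data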
D1 allo mod = D1 CRE-luciferase signal change, two-sided – cell-based, HEK293 D1, dopamine EC30, D1 allosteric modulator project, primary screen. dopamine EC30 potentiation; actives deviate in either direction. B-score at 10 µM. D(1A) dopamine receptor (Homo sapiens), P21728. 5.9% of 58,000 active;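 active means luminescence count or its row- and column-corrected plate score outside the 99.7% band of the plate's sample wells, on either side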
Target sequence (P21728 whole entry, looked up): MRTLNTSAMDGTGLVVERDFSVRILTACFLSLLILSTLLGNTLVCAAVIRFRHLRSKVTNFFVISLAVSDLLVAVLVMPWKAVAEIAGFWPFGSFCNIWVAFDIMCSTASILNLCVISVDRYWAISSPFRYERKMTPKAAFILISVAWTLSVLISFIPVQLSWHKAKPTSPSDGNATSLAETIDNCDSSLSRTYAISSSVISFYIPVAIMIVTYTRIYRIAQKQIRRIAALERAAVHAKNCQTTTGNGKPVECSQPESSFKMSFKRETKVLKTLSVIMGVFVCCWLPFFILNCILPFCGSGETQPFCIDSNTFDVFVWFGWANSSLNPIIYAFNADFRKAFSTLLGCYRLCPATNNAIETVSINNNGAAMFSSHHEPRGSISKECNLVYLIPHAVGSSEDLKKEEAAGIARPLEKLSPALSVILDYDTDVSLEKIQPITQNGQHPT
The depositor's hits bear a star; / = no result given.

SMILES	M1 ag	hDAT+cocaine	M1 antagonist	HEK293 NFkB inh	Jurkat viability	D1 allo mod
COC(=O)c1[nH]c2cc(C)ccc2c1NC(=O)CN1CCCc2ccccc21	-0.54	2.8*	-0.0087	-6	3	-0.038
C=CCn1c(SCc2nc(N)nc(N(C)C)n2)nnc1-c1cccnc1	0.93	/	-0.29	14	4	-6*
O=C1C=C(N(CCO)CCO)C2(CCCCC2)O1	0.0031	0.43	-0.48	8	-8	-0.51
COc1ccc(S(=O)(=O)N2CCN(c3c(C)cccc3C)CC2)cc1OC	0.19	0.27	-0.19	12	-4	0.35
O=C(c1ccc(Br)cc1)c1cc([N+](=O)[O-])ccc1N1CCCCC1	/	-1.2	/	/	/	/
CC(O)(CS(=O)(=O)Cc1ccccc1)C(=O)Nc1cccc(C(F)(F)F)c1 (stereo not drawn)	/	-2.8*	/	/	/	/
Cc1ccc(S(=O)(=O)N(C)Cc2ccc(-c3nnc4n3CCC4)cc2)cc1	0.57	2.2*	2.6*	16	6	0.21
CCOCCCn1c(=S)[nH]c2cc(C(=O)NCCOC)ccc2c1=O	0.65	0.73	0.31	21	/	0.088
O=C(c1ccco1)N1CCN(C(=O)N2c3ccccc3Sc3ccccc32)CC1	1.4	-0.46	-0.46	38	98*	3.7
Cc1ccn2cc(C(=O)Nc3ccc4c(c3)OCCO4)nc2c1	0.17	-0.34	0.79	-3	10	-4.5*
CC1(C)OC(=O)C(=CNc2cccc(C(=O)O)c2)C(=O)O1	-0.73	-7*	0.24	-16	8	-0.1
O=C(/C=C\Nc1ccc2c(c1)OCO2)c1ccccn1	0.7	0.92	0.98	48*	-1	-8*
Cc1ccc(S(=O)(=O)Nc2cccnc2)cc1	/	0.02	/	/	/	/
OCCN1CCN(C(c2cccs2)c2ccc3cccnc3c2O)CC1 (stereo not drawn)	-0.57	0.34	-0.3	8	53*	/
CCOC(=O)Cn1c(=O)oc2cc(S(=O)(=O)Nc3cc(Cl)ccc3OC)ccc21	-1.7	-0.45	-0.32	12	2	-1.5
Cc1ccc(N2CC(C(=O)Nc3nccs3)CC2=O)cc1 (stereo not drawn)	-0.6	0.037	0.35	13	6	-7.4*
Cc1nc(-c2cccc(NS(=O)(=O)c3cccc4ccccc34)c2)cs1	/	3.5*	/	/	/	/
CCc1ccc(NC(=S)Nc2cccc(OC)c2)cc1	/	0.5	/	/	/	/
CCCCOc1ccc(NC(=O)C2CC=CCC2C(=O)O)cc1 (stereo not drawn)	4.7	-0.94	0.038	-10	-4	-2.6*
CCOc1cc(-c2noc(N)c2C(=O)OC)cc(OCC)c1OCC	0.27	/	0.11	23	-1	-1.4
CCc1nc(OCCN(CC)CC)c2oc3ccccc3c2n1	-0.057	-1.4	-0.85	3	2	2
CCOc1ccc(N2C(=O)CC(N3CCN(C(=O)c4ccco4)CC3)C2=O)cc1 (stereo not drawn)	-0.0027	-0.6	-0.074	8	3	-0.014
COc1ccc(CCNC(=O)CSc2c[nH]c3ccccc23)cc1OC	/	0.17	/	/	/	/
C/C(Cl)=C\Cn1c(NCCc2ccccc2)nc2c1c(=O)n(C)c(=O)n2C	1.1	-1.1	0.13	22	18	-3.1*
CN1CCN(S(=O)(=O)c2ccc(Sc3nnc(-c4cccs4)n3-c3ccccc3)nc2)CC1	2.2	0.54	-0.1	9	6	-4.1*
SMILES	M1 ag	hDAT+cocaine	M1 antagonist	HEK293 NFkB inh	Jurkat viability	D1 allo mod
CCCCn1c(SCc2c(C)noc2C)nc2cc(S(N)(=O)=O)ccc21	0.46	0.091	-0.17	42*	10	/
CC(=O)n1cc([C@@H]2C=C(C(=O)N3CCOCC3)O[C@H](OCCCCO)C2)c2ccccc21	/	1.1	/	/	/	/
CCN(CC)C(=O)CSc1nc2sc(C)c(C)c2c(=O)[nH]1	-0.26	3.5*	-0.19	16	-4	/
Cc1ccc(C)n1-c1ccc(N2CCOCC2)nc1	0.69	1.2	-0.1	9	-4	1.2
CCOC(=O)c1ccccc1NC(=O)Cn1c(-c2nonc2N)nc2ccccc21	1.1	-0.87	1.3	47*	98*	/
COc1ccc(CNc2cc(C)nc3ncnn23)c(OC)c1	1.1	-1.3	-1.3	27	80*	-0.77
CO/N=C/C(C#N)c1ncc(C(F)(F)F)cc1Cl (stereo not drawn)	/	-2.5*	/	/	/	/
CCOc1cc(C(=O)Nc2ccc(S(=O)(=O)Nc3cc(C)on3)cc2)cc(OCC)c1OCC	-3.5*	/	1.4	8	-4	2.2
COc1ccc(Cc2nnc3c4cnn(C)c4ncn23)cc1	0.32	-7.4*	-0.044	-5	3	0.54
N#CC1=C2SCC(O)(c3ccccc3)N2C(=O)CC1c1cccs1 (stereo not drawn)	-0.61	-0.56	1.4	48*	79*	0.71
O=C(CN1CCN(Cc2ccccc2)C1=O)NCc1ccc(Cl)cc1	-0.6	0.77	-0.92	0	/	/
CCc1c(C)nc(Nc2nc(C)c3ccc(OC)cc3n2)[nH]c1=O	/	1.7	/	/	/	/
CN(C)c1nc2n(c(=O)n1)C(C#N)CS2 (stereo not drawn)	-0.059	-0.85	3*	/	/	0.59
O=C(NCc1ccc2c(c1)OCO2)c1ccc(-c2ccc(Cl)cc2)o1	0.61	2.4*	1.2	13	4	0.59
C=CCn1cnc2c(c1=O)c1nc3ccccc3nc1n2/N=C/c1cccc(OC)c1OC	4.8*	/	-1.4	6	0	0.18
CCCCC(=O)OCc1cn(-c2ccc(Cl)cc2)nn1	/	0.16	/	/	/	/
COc1ccc(CCNC(=O)C2CC(=O)N(C3CCCC3)C2)cc1OC (stereo not drawn)	-0.0063	-0.14	0.26	11	-9	0.00034
CN1C(=O)/C(=C/c2cn(CC(=O)N3CCCCC3)c3ccccc23)c2ccccc21	/	3.8*	/	/	/	/
CC(Sc1nc(N2CCOCC2)nc(N2CCOCC2)n1)C(=O)Nc1ccccc1 (stereo not drawn)	0.21	-0.37	1.3	13	/	0.48
Cc1cccc(C)c1OCc1nnc2c3cnn(C)c3ncn12	1.5	0.87	0.027	10	/	0.4
O=C(Nc1nccs1)c1ccc(CSc2nnnn2-c2ccccc2)cc1	-0.28	0.097	-0.4	0	1	-0.79
COc1ccc2c(c1)sc1nc(-c3ccccc3)cn12	0.011	0.021	-0.69	67*	100*	-7.3*
COc1ccc(CN2C(=O)CCC2(C)C(=O)NC2CCCCCC2)cc1 (stereo not drawn)	0.49	0.95	0.15	12	9	-0.21
CC(C)(C)NC(=O)Cn1nnc(-c2ccccc2NC(=O)c2cnccn2)n1	/	-0.59	/	/	/	/
COc1ccc(C(=O)Nc2cccc(C)c2)cc1	0.59	0.91	0.72	-30	1	-3.5*
CCC(C(=O)NC1CCCCC1)n1c(SCc2cccc(F)c2)nc2ccncc21 (stereo not drawn)	/	2.8*	/	/	/	/
COc1ccc(N2CCN(CCNC(=O)CCCn3c(=O)[nH]c4cc(Cl)ccc4c3=O)CC2)cc1	-0.31	-1.1	-0.0066	8	/	-2
CCOc1cccc(C=Nc2cc(C)cc(C)c2O)c1O	-0.05	0.59	0.46	7	-5	-3.8*
